# Kir21 block = Kir2.1 (mouse) channel inhibition; P35561; HEK293-Kir2.1, FluxOR thallium flux fluorescence; hits give low values; B-score at 10 µM; 310,000 compounds, 0.85% hits; AID 1672;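 active = fluorescence ratio B-score at or below minus 3 SD of library scores, with starting-brightness B-score within 2 SD, cut at about -4.2 in these data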;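 also: channel flux triggered by added potassium and thallium sulfate stimulus; B-score of peak minus minimum fluorescence over baseline after thallium stimulus; more negative B-score means stronger Kir2.1 block with less thallium influx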
# Target sequence (P35561 whole entry, looked up): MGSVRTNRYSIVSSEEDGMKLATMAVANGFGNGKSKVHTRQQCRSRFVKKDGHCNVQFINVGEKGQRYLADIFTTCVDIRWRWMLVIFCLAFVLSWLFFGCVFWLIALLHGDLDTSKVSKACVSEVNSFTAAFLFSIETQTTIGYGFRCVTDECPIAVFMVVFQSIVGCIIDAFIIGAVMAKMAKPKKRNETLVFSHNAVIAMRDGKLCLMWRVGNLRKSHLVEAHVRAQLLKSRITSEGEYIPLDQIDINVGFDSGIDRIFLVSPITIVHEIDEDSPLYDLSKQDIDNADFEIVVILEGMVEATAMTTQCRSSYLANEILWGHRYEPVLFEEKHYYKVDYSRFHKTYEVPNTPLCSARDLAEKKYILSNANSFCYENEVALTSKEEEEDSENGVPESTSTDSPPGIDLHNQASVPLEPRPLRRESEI
# TRPC6 activator = activates the mouse TRPC6 cation channel. Q61143. HEK293-TRPC6 membrane potential dye fluorescence; hits give high values. B-score at 10 µM. 310,000 compounds, 0.13% hits. AID 2550;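 active = B-score of the integrated fluorescence ratio above library mean plus 3 SD, and starting fluorescence ratio within library mean plus 5 SD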;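 also: higher score means more depolarization so channel activation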
# TRPC4 act = activators of mouse TRPC4 channel. HEK293 TRPC4beta/mu-opioid, Fluo4 calcium fluorescence; hits give high values. B-score at 10 µM. AID 2237. 310,000 compounds, 0.49% hits. Q9QUQ5;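 active = B-score above 5 SD of library B-scores, and initial fluorescence ratio not above library mean plus 5 SD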;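 also: positive B-score marks a calcium rise read as TRPC4 activation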
#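 Assay system: HEK293 stable line with TRPC4beta plus mu-opioid receptor. Times: dye 45 min RT, read 110 s. Measured by: kinetic Fluo4 calcium fluorescence. Measure: B score of integrated ratio. Controls: assay buffer as low control, maximal DAMGO as high control.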
# TRPC4 PAM = allosterically enhances the mouse TRPC4 cation channel. HEK293 TRPC4beta/mu-opioid, DAMGO EC20, Fluo-4 Ca2+ flux; hits give high values. Q9QUQ5. B-score at 10 µM. AID 2227. 310,000 compounds, 0.42% hits;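 active = B-score of calcium response area above 5 SD of library B-scores, with initial fluorescence ratio within 5 SD of library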;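 also: B-score of integrated fluorescence ratio over time as area under calcium response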
# TRPC4 block = TRPC4 (mouse) channel inhibition; Q9QUQ5; HEK293 TRPC4beta/mu-opioid, DAMGO-evoked Fluo4 calcium flux; hits give low values; 300,000 compounds, 0.39% hits; B-score at 10 µM;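 active = B-score over 3 SD under the library average, no early fluorescence shift, positive overall ratio signal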
#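 material = TRPC4beta/mu-opioid receptor HEK293 cell line | probe or stimulus = sequential submaximal and maximal DAMGO stimulation | compound dosing = one concentration per compound | measured by = Fluo4 Ca2+ flux fluorescence | evaluation = integrated fluorescence ratio relative to baseline, converted to per-well B score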
# TRPC6 inhibitor = inhibitors of mouse TRPC6 channel; Q61143; AID 2553; HEK293-TRPC6, membrane potential dye, ACh-evoked depolarization; hits give low values; B-score at 10 µM; 310,000 compounds, 1.1% hits;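 active = B-score under library mean minus 3 SD, initial fluorescence not abnormally high, positive integrated signal ratio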;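 also: B-score derived from integrated fluorescence ratio over the kinetic read; more negative B-score means stronger inhibition of depolarization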
# TRPC4 sel inh 2 = second check of whether TRPC6 inhibitors also affect mouse TRPC4. HEK293 TRPC4/MOR, membrane potential dye fluorescence; channel activated by saturating DAMGO dose. 920 compounds, 42% hits. shares compounds with TRPC6 inhibitor. inhibition, % at 10 µM;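 active = compounds whose fluorescence signal differed from control wells by over 3 SD, either direction, in both duplicate plates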
# TRPC4 spec = mouse TRPC4 off-target activity of TRPC6 inhibitors; shares compounds with TRPC6 inhibitor; HEK293 TRPC4/mu-opioid, membrane potential fluorescence; activity change, negative = inhibition, % at 10 µM; 920 compounds, 61% hits;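 active = rise or fall in signal beyond 3 SD of buffer-only wells in both replicate plates, either sign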;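 also: integrated kinetic ratio of fluorescence range over baseline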
# HEK293 MPD ctr 2-1 = second counter-screen for TRPC6 inhibitors: parental HEK293 cells. signal change vs control, % at 10 µM. parental HEK293 membrane potential dye fluorescence; maximal acetylcholine challenge after compound addition. shares compounds with TRPC6 inhibitor. 920 compounds, 31% hits;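 active = membrane potential signal moving either way by over 3 SD of the maximum-effect control, in both duplicate plates, meaning non-specific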
# HEK293 MPD ctr-1 = checks TRPC6 inhibitor effects in parental HEK293 cells | 920 compounds, 60% hits | parental HEK293 membrane potential dye fluorescence | shares compounds with TRPC6 inhibitor | membrane potential signal change, % at 10 µM;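 active = membrane potential signal shifting up or down by more than 3 SD of buffer-only wells, on both duplicate plates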
# HEK293 MPD ctr-2 = counter-screen for TRPC6 modulators: effect in parental HEK293 cells. shares compounds with TRPC6 inhibitor. membrane potential dye fluorescence. membrane potential signal change, % at 10 µM. 2,400 compounds, 51% hits;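 active = membrane potential signal moves up or down beyond 5 SD from buffer-only wells, on both duplicate plates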
# HEK293 MPD ctr 2-2 = second counter-screen for TRPC6 modulators: effect in parental HEK293 cells; shares compounds with TRPC6 inhibitor; membrane potential dye fluorescence; after compound, maximal acetylcholine stimulation; 2,400 compounds, 14% hits; AID 488926; inhibition, % at 10 µM;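 active = membrane potential signal drops by more than 5 SD from the mean control signal, in both duplicate plates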;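 also: plate controls were acetylcholine ECmax control wells for no effect and buffer only wells for full effect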
# TRPC4/MOR mod = mouse TRPC4 off-target activity of TRPC6 modulators | percent change from control (negative = decrease, positive = increase), % at 10 µM | shares compounds with TRPC6 inhibitor | 2,400 compounds, 69% hits | HEK293 TRPC4/mu-opioid, membrane potential fluorescence;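 active = membrane potential signal moved up or down beyond 5 SD of buffer control wells, in both duplicate plates, actives on both sides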;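 also: plate controls were assay buffer wells for no effect and DAMGO maximal-effect wells for full effect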
# TRPC4/MOR inh 2 = second check of whether TRPC6 modulators also affect mouse TRPC4. inhibition, % at 10 µM. shares compounds with TRPC6 inhibitor. 2,400 compounds, 55% hits. HEK293 TRPC4/mu-opioid, membrane potential dye fluorescence; stimulated with maximal-effect DAMGO;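 active = drop in membrane potential signal beyond 5 SD of the control wells in both duplicate plates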;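 also: TRPC4 counter screen for TRPC6 hits run under conditions tuned for TRPC6 not TRPC4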
# TRPC6 block conf = mouse TRPC6 inhibitor confirmation. shares compounds with TRPC6 inhibitor. HEK293-TRPC6, membrane potential dye, ACh-evoked depolarization. inhibition, % at 10 µM. 3,300 compounds, 43% hits;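 active = fluorescence ratio falls more than 5 SD below the full-stimulation control mean, in both duplicate runs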;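 also: integrated fluorescence ratio of peak minus minimum over baseline after agonist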
# TRPC6 act conf = confirmation of mouse TRPC6 activators | activation, % at 10 µM | HEK293-TRPC6 membrane potential dye fluorescence, FDSS | shares compounds with TRPC6 inhibitor | 2,800 compounds, 11% hits;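 active = ratio signal rise beyond 5 SD above unstimulated control wells' mean, seen in both duplicate runs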;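 also: plate controls were buffer EC0 wells for no effect and acetylcholine ECmax response for full effect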
# * marks the source's active call; other numbers are inactive results; i = inactive; x = no result shown. Sampled rows, rich in hits. Any-hit rate of the full collection: about 2.9%.
SMILES,Kir21 block,TRPC6 activator,TRPC4 act,TRPC4 PAM,TRPC4 block,TRPC6 inhibitor,HEK293 MPD ctr-2,HEK293 MPD ctr 2-2,TRPC4/MOR mod,TRPC4/MOR inh 2,TRPC6 block conf,TRPC6 act conf,others
CCOC(=O)c1ccc(NC(=O)Oc2cc(C)c(Cl)cc2C(C)C)cc1,-2,i,i,i,i,-9.9*,126%*,i,13%*,31%*,i,i,
c1ccc(Nc2nc(NCC3CCCO3)c3ccccc3n2)cc1 (centres undefined),-15*,i,i,i,-6*,-8.8*,x,x,x,x,53%*,i,TRPC4 sel inh 2=31%*;TRPC4 spec=-15%*;HEK293 MPD ctr 2-1=i;HEK293 MPD ctr-1=-135%*
CCCCCn1c2c(c(=N)c3ccccc31)CCC2,0.29,i,i,i,-8*,-8.1*,x,x,x,x,71%*,i,TRPC4 sel inh 2=56%*;TRPC4 spec=-26%*;HEK293 MPD ctr 2-1=20%*;HEK293 MPD ctr-1=-388%*
CN(C)S(=O)(=O)c1ccc(C(=O)Nc2nnc(-c3ccc4c(c3)CCCC4)o2)cc1,-0.29,i,i,i,i,-5.6*,i,i,i,i,i,i,
CCCCOc1ccc(C(=O)OC(C)CN(C)C)cc1 (centres undefined),-0.11,12*,i,i,i,i,218%*,i,35%*,34%*,i,102%*,
Fc1ccc2[nH]c3c(c2c1)CN(C(=S)NCc1ccccc1)CC3,-0.12,i,i,i,i,-12*,x,x,x,x,127%*,x,TRPC4 sel inh 2=i;TRPC4 spec=-13%*;HEK293 MPD ctr 2-1=i;HEK293 MPD ctr-1=i
CCOC(=O)c1c(C)oc2c(CC(=O)c3ccccc3)c(Cl)c(O)c(O)c12,0.89,i,i,i,i,-9*,x,x,x,x,i,i,TRPC4 sel inh 2=i;TRPC4 spec=i;HEK293 MPD ctr 2-1=i;HEK293 MPD ctr-1=i
COc1ccc(/C=C2/C(=N)N3N=C(CC(=O)N4CCCC4)SC3=NC2=O)cc1,1.4,12*,i,i,i,i,163%*,i,24%*,i,i,84%*,
Cn1ncc(C#N)c1/N=C/N1CCOCC1,-1.2,i,i,i,i,i,x,x,x,x,x,x,
Cc1sc2nc(C)n(/N=C/c3ccc(O)cc3O)c(=O)c2c1C,0.33,i,i,i,i,i,x,x,x,x,x,x,
CN(C)CCCNc1cc(-c2ccccc2)nc2cc(-c3cccc(F)c3)nn12,-2.2,i,i,i,i,-5.1*,i,i,-11%*,50%*,46%*,i,
O=C(CC(c1ccccc1)c1ccccc1O)NCc1ccccc1 (centres undefined),-1.8,i,i,i,i,i,x,x,x,x,x,x,
CC(C)CN(C(=O)CC1CCCC1)c1c(N)n(Cc2ccccc2)c(=O)[nH]c1=O,0,i,i,i,i,i,x,x,x,x,x,x,
COc1ccc2occ(C(=O)c3ccc(N)cc3)c2c1,-1.8,i,i,i,i,i,x,x,x,x,x,x,
COc1cccc(NC(=O)C2CCC(CNS(=O)(=O)c3ccc4c(c3)CC(C)N4C(C)=O)CC2)c1 (centres undefined),0.48,i,i,i,i,i,x,x,x,x,x,x,
O=C(CSCc1nc2ccccc2[nH]1)Nc1ccc2ccccc2c1,-2,i,i,i,i,i,x,x,x,x,x,x,
CCCNc1nc2ccccc2c(=O)[nH]1,-0.03,i,i,i,i,i,x,x,x,x,x,x,
CC(C)n1c(SCc2cc(=O)[nH]c3ccccc23)nc2c1c(=O)n(C)c(=O)n2C,-0.44,i,i,i,i,i,x,x,x,x,x,x,
O=C1CN(C(=O)/C=C/c2cccc(Cl)c2)c2ccccc2N1,-0.26,i,i,i,i,-6.7*,x,x,x,x,i,i,TRPC4 sel inh 2=i;TRPC4 spec=i;HEK293 MPD ctr 2-1=i;HEK293 MPD ctr-1=i
COc1ccc(CCNC(=O)CN(c2ccc(OC)cc2)S(C)(=O)=O)cc1,0.36,i,i,i,i,i,x,x,x,x,x,x,
CSc1nc(NS(=O)(=O)c2cc(Br)ccc2Br)cc(=O)[nH]1,-2,i,i,i,i,i,x,x,x,x,x,x,
Oc1ccc(/C=N/N=C/c2ccc(O)c(O)c2)cc1O,-0.88,i,i,i,i,i,x,x,x,x,x,x,
Cc1ccc(CNC(=O)CSc2nc3c(sc4ccccc43)c(=O)n2CCCN2CCCC2)cc1,-3.3,i,i,i,i,-5.8*,i,i,8.0%*,69%*,43%*,i,
COc1ccc(C(=O)NNC(=S)NC(=O)c2ccc(Br)o2)cc1OC,1.4,i,i,i,i,i,x,x,x,x,x,x,
CCOc1cc(C2Nc3cccc4cccc(c34)N2)ccc1O,0,i,i,i,i,-5.9*,-122%*,i,-28%*,57%*,41%*,i,
Cc1ccc2c(c1)N(C(=O)CCC(=O)NCc1ccccc1)CC(C)O2 (centres undefined),0.24,i,i,i,i,i,x,x,x,x,x,x,
COc1ccc(C(=O)NC(=S)N(CCC(C)C)c2c(N)n(Cc3ccccc3)c(=O)[nH]c2=O)cc1,-0.8,i,i,i,i,-5.5*,i,i,i,i,i,i,
